# In publication PMC3902791 (Molecular imaging and biology : MIB : the official …, 2012):
# Where two headings read alike, the source gives them in different places.
# Design: species or system human
# Summary of the method: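 Organ time–activity curves came from whole-body scan VOI data. These were fitted mono-exponentially in five animals; in the sixth, with two scans, a linear fit to the log values was used. Time-integrated activity coefficients were scaled by the ratio of body-mass-normalised human to CT-derived macaque organ masses. Intestinal values were split in thirds across small intestine, ULI and LLI. Organ doses (mSv/MBq) were computed per animal with the OLINDA/EXM 1.1 adult male model.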
smiles,measurement,setting,value
"O=C(O)C[18F] [^18F-FACE, ^18F-fluoroacetate]","Organ dose to adult human model, Lungs","from animal 2, male",0.010 mSv/MBq
same,"Organ dose to adult human model, Muscle","from animal 2, male",0.010 mSv/MBq
same,"Organ dose to adult human model, Osteogenic cells","from animal 2, male",0.014 mSv/MBq
same,"Organ dose to adult human model, Pancreas","from animal 2, male",0.014 mSv/MBq
same,"Organ dose to adult human model, Red marrow","from animal 2, male",0.011 mSv/MBq
same,"Organ dose to adult human model, Skin","from animal 2, male",0.007 mSv/MBq
same,"Organ dose to adult human model, Small intestine","from animal 2, male",0.045 mSv/MBq
same,"Organ dose to adult human model, Spleen","from animal 2, male",0.011 mSv/MBq
same,"Organ dose to adult human model, Stomach wall","from animal 2, male",0.013 mSv/MBq
same,"Organ dose to adult human model, Testes","from animal 2, male",0.009 mSv/MBq
same,"Organ dose to adult human model, Thymus","from animal 2, male",0.010 mSv/MBq
same,"Organ dose to adult human model, Thyroid","from animal 2, male",0.009 mSv/MBq
same,"Organ dose to adult human model, ULI wall (upper large intestine)","from animal 2, male",0.071 mSv/MBq
same,"Organ dose to adult human model, Urinary bladder wall","from animal 2, male",0.015 mSv/MBq
same,"Dose to adult human model, Total body","from animal 3, male",0.012 mSv/MBq
same,"ED effective dose, adult human model","from animal 3, male",0.028 mSv/MBq
same,"EDE effective dose equivalent, adult human model","from animal 3, male",0.030 mSv/MBq
same,"Organ dose to adult human model, Adrenals","from animal 3, male",0.013 mSv/MBq
same,"Organ dose to adult human model, Brain","from animal 3, male",0.009 mSv/MBq
same,"Organ dose to adult human model, Breasts","from animal 3, male",0.008 mSv/MBq
same,"Organ dose to adult human model, Gallbladder wall","from animal 3, male",0.017 mSv/MBq
same,"Organ dose to adult human model, Heart wall","from animal 3, male",0.020 mSv/MBq
same,"Organ dose to adult human model, Kidneys","from animal 3, male",0.034 mSv/MBq
same,"Organ dose to adult human model, LLI wall (lower large intestine)","from animal 3, male",0.120 mSv/MBq
same,"Organ dose to adult human model, Liver","from animal 3, male",0.014 mSv/MBq
same,"Organ dose to adult human model, Lungs","from animal 3, male",0.010 mSv/MBq
same,"Organ dose to adult human model, Muscle","from animal 3, male",0.011 mSv/MBq
same,"Organ dose to adult human model, Osteogenic cells","from animal 3, male",0.016 mSv/MBq
same,"Organ dose to adult human model, Pancreas","from animal 3, male",0.014 mSv/MBq
same,"Organ dose to adult human model, Red marrow","from animal 3, male",0.012 mSv/MBq
same,"Organ dose to adult human model, Skin","from animal 3, male",0.008 mSv/MBq
same,"Organ dose to adult human model, Small intestine","from animal 3, male",0.055 mSv/MBq
same,"Organ dose to adult human model, Spleen","from animal 3, male",0.012 mSv/MBq
same,"Organ dose to adult human model, Stomach wall","from animal 3, male",0.014 mSv/MBq
same,"Organ dose to adult human model, Testes","from animal 3, male",0.010 mSv/MBq
same,"Organ dose to adult human model, Thymus","from animal 3, male",0.010 mSv/MBq
same,"Organ dose to adult human model, Thyroid","from animal 3, male",0.010 mSv/MBq
same,"Organ dose to adult human model, ULI wall (upper large intestine)","from animal 3, male",0.088 mSv/MBq
same,"Organ dose to adult human model, Urinary bladder wall","from animal 3, male",0.017 mSv/MBq
same,"Dose to adult human model, Total body","from animal 4, female",0.008 mSv/MBq
same,"ED effective dose, adult human model","from animal 4, female",0.016 mSv/MBq
same,"EDE effective dose equivalent, adult human model","from animal 4, female",0.019 mSv/MBq
same,"Organ dose to adult human model, Adrenals","from animal 4, female",0.010 mSv/MBq
same,"Organ dose to adult human model, Brain","from animal 4, female",0.005 mSv/MBq
same,"Organ dose to adult human model, Breasts","from animal 4, female",0.005 mSv/MBq
same,"Organ dose to adult human model, Gallbladder wall","from animal 4, female",0.040 mSv/MBq
same,"Organ dose to adult human model, Heart wall","from animal 4, female",0.027 mSv/MBq
same,"Organ dose to adult human model, Kidneys","from animal 4, female",0.026 mSv/MBq
same,"Organ dose to adult human model, LLI wall (lower large intestine)","from animal 4, female",0.060 mSv/MBq
same,"Organ dose to adult human model, Liver","from animal 4, female",0.032 mSv/MBq
same,"Organ dose to adult human model, Lungs","from animal 4, female",0.007 mSv/MBq
same,"Organ dose to adult human model, Muscle","from animal 4, female",0.007 mSv/MBq
same,"Organ dose to adult human model, Osteogenic cells","from animal 4, female",0.010 mSv/MBq
same,"Organ dose to adult human model, Ovaries","from animal 4, female",0.013 mSv/MBq
same,"Organ dose to adult human model, Pancreas","from animal 4, female",0.010 mSv/MBq
same,"Organ dose to adult human model, Red marrow","from animal 4, female",0.007 mSv/MBq
same,"Organ dose to adult human model, Skin","from animal 4, female",0.005 mSv/MBq
same,"Organ dose to adult human model, Small intestine","from animal 4, female",0.029 mSv/MBq
same,"Organ dose to adult human model, Spleen","from animal 4, female",0.008 mSv/MBq
same,"Organ dose to adult human model, Stomach wall","from animal 4, female",0.009 mSv/MBq
same,"Organ dose to adult human model, Thymus","from animal 4, female",0.007 mSv/MBq
same,"Organ dose to adult human model, Thyroid","from animal 4, female",0.006 mSv/MBq
same,"Organ dose to adult human model, ULI wall (upper large intestine)","from animal 4, female",0.045 mSv/MBq
same,"Organ dose to adult human model, Urinary bladder wall","from animal 4, female",0.014 mSv/MBq
same,"Organ dose to adult human model, Uterus","from animal 4, female",0.011 mSv/MBq
same,"Dose to adult human model, Total body","from animal 5, female",0.010 mSv/MBq
same,"ED effective dose, adult human model","from animal 5, female",0.018 mSv/MBq
same,"EDE effective dose equivalent, adult human model","from animal 5, female",0.021 mSv/MBq
same,"Organ dose to adult human model, Adrenals","from animal 5, female",0.012 mSv/MBq
same,"Organ dose to adult human model, Brain","from animal 5, female",0.008 mSv/MBq
same,"Organ dose to adult human model, Breasts","from animal 5, female",0.008 mSv/MBq
same,"Organ dose to adult human model, Gallbladder wall","from animal 5, female",0.036 mSv/MBq
same,"Organ dose to adult human model, Heart wall","from animal 5, female",0.015 mSv/MBq
same,"Organ dose to adult human model, Kidneys","from animal 5, female",0.042 mSv/MBq
same,"Organ dose to adult human model, LLI wall (lower large intestine)","from animal 5, female",0.062 mSv/MBq
same,"Organ dose to adult human model, Liver","from animal 5, female",0.015 mSv/MBq
same,"Organ dose to adult human model, Lungs","from animal 5, female",0.009 mSv/MBq
same,"Organ dose to adult human model, Muscle","from animal 5, female",0.010 mSv/MBq
same,"Organ dose to adult human model, Osteogenic cells","from animal 5, female",0.014 mSv/MBq
same,"Organ dose to adult human model, Ovaries","from animal 5, female",0.017 mSv/MBq
same,"Organ dose to adult human model, Pancreas","from animal 5, female",0.013 mSv/MBq
same,"Organ dose to adult human model, Red marrow","from animal 5, female",0.010 mSv/MBq
same,"Organ dose to adult human model, Skin","from animal 5, female",0.007 mSv/MBq
same,"Organ dose to adult human model, Small intestine","from animal 5, female",0.031 mSv/MBq
same,"Organ dose to adult human model, Spleen","from animal 5, female",0.011 mSv/MBq
same,"Organ dose to adult human model, Stomach wall","from animal 5, female",0.012 mSv/MBq
same,"Organ dose to adult human model, Thymus","from animal 5, female",0.009 mSv/MBq
same,"Organ dose to adult human model, Thyroid","from animal 5, female",0.009 mSv/MBq
same,"Organ dose to adult human model, ULI wall (upper large intestine)","from animal 5, female",0.047 mSv/MBq
same,"Organ dose to adult human model, Urinary bladder wall","from animal 5, female",0.017 mSv/MBq
same,"Organ dose to adult human model, Uterus","from animal 5, female",0.014 mSv/MBq
same,"Dose to adult human model, Total body","from animal 6, female",0.012 mSv/MBq
same,"ED effective dose, adult human model","from animal 6, female",0.018 mSv/MBq
same,"EDE effective dose equivalent, adult human model","from animal 6, female",0.019 mSv/MBq
same,"Organ dose to adult human model, Adrenals","from animal 6, female",0.013 mSv/MBq
same,"Organ dose to adult human model, Brain","from animal 6, female",0.010 mSv/MBq
same,"Organ dose to adult human model, Breasts","from animal 6, female",0.009 mSv/MBq
same,"Organ dose to adult human model, Gallbladder wall","from animal 6, female",0.016 mSv/MBq
same,"Organ dose to adult human model, Heart wall","from animal 6, female",0.017 mSv/MBq
same,"Organ dose to adult human model, Kidneys","from animal 6, female",0.026 mSv/MBq
same,"Organ dose to adult human model, LLI wall (lower large intestine)","from animal 6, female",0.052 mSv/MBq
same,"Organ dose to adult human model, Liver","from animal 6, female",0.017 mSv/MBq
same,"Organ dose to adult human model, Lungs","from animal 6, female",0.011 mSv/MBq
same,"Organ dose to adult human model, Muscle","from animal 6, female",0.011 mSv/MBq
same,"Organ dose to adult human model, Osteogenic cells","from animal 6, female",0.017 mSv/MBq
same,"Organ dose to adult human model, Ovaries","from animal 6, female",0.018 mSv/MBq
same,"Organ dose to adult human model, Pancreas","from animal 6, female",0.014 mSv/MBq
same,"Organ dose to adult human model, Red marrow","from animal 6, female",0.011 mSv/MBq
same,"Organ dose to adult human model, Skin","from animal 6, female",0.009 mSv/MBq
same,"Organ dose to adult human model, Small intestine","from animal 6, female",0.029 mSv/MBq
same,"Organ dose to adult human model, Spleen","from animal 6, female",0.013 mSv/MBq
same,"Organ dose to adult human model, Stomach wall","from animal 6, female",0.013 mSv/MBq
same,"Organ dose to adult human model, Thymus","from animal 6, female",0.011 mSv/MBq
same,"Organ dose to adult human model, Thyroid","from animal 6, female",0.011 mSv/MBq
same,"Organ dose to adult human model, ULI wall (upper large intestine)","from animal 6, female",0.040 mSv/MBq
same,"Organ dose to adult human model, Urinary bladder wall","from animal 6, female",0.021 mSv/MBq
same,"Organ dose to adult human model, Uterus","from animal 6, female",0.016 mSv/MBq
